Article PMC7733813 (Proceedings of the National Academy of Sciences of the …, 2020)
pKd: −log10 of the molar value. Where a SMILES comes first, the peptide text is derived from it. Bridges are numbered along the chain shown (N, C = ends). Roman numbers before positions name the chains, in order. [ ]: non-standard residue; d: D form. PEG3 = NCCOCCOCCOCCC(=O)O; Dap = NC[C@H](N)C(=O)O

Assays:
ovariectomized mice = format: in vivo, mouse; conditions: OVX mice, 5 µmol/kg i.v. once weekly, 4 wk, vs vehicle
Outline: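 C57BL/6J ovariectomized mice, kept specific-pathogen-free, were given test compound i.v. once weekly for 4 wk. Sham-operated and vehicle groups served as controls. Bones were fixed in 70% ethanol and scanned by µCT, and 3D structural indices were computed. Undecalcified tibiae were embedded in glycol methacrylate and cut into 5 µm sections. Sections were stained with toluidine blue for osteoblast parameters and TRAP for osteoclast parameters. Data are mean ± SEM.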

[1] = system: mouse primary osteoblasts (calvarial cells); experiment: Bone nodule formation in primary calvarial cells, alizarin red S staining; format: cell-based; conditions: 10 µg/mL mouse Sema4D-Fc; peptide 0.05, 0.5, 5 µM; 21 d
[2] = system: Col1a1, Alpl, Bglap expression in mouse primary osteoblasts; experiment: qPCR of genes implicated in osteoblastic bone formation in primary osteoblasts; format: cell-based; conditions: with or without Sema4D-Fc, vs vehicle control
mouse PlxnB1 = target: T1, mouse PlxnB1 (Mus musculus, UniProt Q8CJH3); experiment: Surface plasmon resonance; format: binding
T1 sequence (Q8CJH3 20-479 limits assumed): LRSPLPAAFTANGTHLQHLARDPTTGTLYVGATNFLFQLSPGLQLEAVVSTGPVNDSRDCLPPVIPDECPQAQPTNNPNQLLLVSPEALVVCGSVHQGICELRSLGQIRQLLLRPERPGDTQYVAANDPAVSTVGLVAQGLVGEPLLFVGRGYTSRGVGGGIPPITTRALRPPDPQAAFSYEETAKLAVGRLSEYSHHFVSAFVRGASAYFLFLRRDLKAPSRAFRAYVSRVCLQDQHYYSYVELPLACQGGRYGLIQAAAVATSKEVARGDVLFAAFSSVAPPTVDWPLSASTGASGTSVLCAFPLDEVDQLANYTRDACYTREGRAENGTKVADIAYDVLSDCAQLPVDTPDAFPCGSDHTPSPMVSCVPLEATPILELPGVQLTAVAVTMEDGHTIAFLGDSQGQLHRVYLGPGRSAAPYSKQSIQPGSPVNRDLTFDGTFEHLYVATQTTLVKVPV

CC[C@H](C)[C@@H]1NC(=O)[C@H](Cc2ccc(O)cc2)NC(=O)[C@@H]2CCCN2C(=O)[C@H](CCCNC(=N)N)NC(=O)[C@@H](Cc2c[nH]c3ccccc23)NC(=O)CSC[C@@H](C(=O)NCC(=O)NCCOCCOCCOCCC(=O)NC[C@H](NC(=O)CCOCCOCCOCCNC(=O)CNC(=O)[C@@H]2CSCC(=O)N[C@H](Cc3c[nH]c4ccccc34)C(=O)N[C@@H](CCCNC(=N)N)C(=O)N3CCC[C@H]3C(=O)N[C@@H](Cc3ccc(O)cc3)C(=O)N[C@@H]([C@@H](C)CC)C(=O)N[C@@H](CCC(=O)O)C(=O)N[C@@H](CCCNC(=N)N)C(=O)N[C@@H](Cc3c[nH]c4ccccc34)C(=O)N[C@@H]([C@@H](C)O)C(=O)NCC(=O)N[C@@H](CCCNC(=N)N)C(=O)N[C@@H](CC(C)C)C(=O)N[C@@H]([C@@H](C)CC)C(=O)N[C@@H](C(C)C)C(=O)N2)C(N)=O)NC(=O)[C@H](C(C)C)NC(=O)[C@H]([C@@H](C)CC)NC(=O)[C@H](CC(C)C)NC(=O)[C@H](CCCNC(=N)N)NC(=O)CNC(=O)[C@H]([C@@H](C)O)NC(=O)[C@H](Cc2c[nH]c3ccccc23)NC(=O)[C@H](CCCNC(=N)N)NC(=O)[C@H](CCC(=O)O)NC1=O [PB1d6A9] (I: {CH2CO}-[dW]RPYIERWTGRLIVCG[PEG3][Dap]-NH2 / II: {CH2CO}-[dW]RPYIERWTGRLIVCG[PEG3]; amide I:18-II:C; thioether I:N-I:15, II:N-II:15)
bone loss, µCT of femurs (ovariectomized mice): clear suppression of bone loss
bone nodule formation (alizarin red S) [1]: dose-dependent increases in bone formation
expression of Col1a1, Alpl and Bglap [2]: enhanced
pKd (mouse PlxnB1): 9.70
decrease in dissociation rate of dimer over monomer, mouse PlxnB1 (mouse PlxnB1; PB1d6A9 vs PB1m6A9): 10 fold
improvement in KD of dimer over monomer, mouse PlxnB1 (mouse PlxnB1; PB1d6A9 vs PB1m6A9): ~220 fold
increase in association rate of dimer over monomer, mouse PlxnB1 (mouse PlxnB1; PB1d6A9 vs PB1m6A9): 22 fold
